Experimental data gathered from unrelated publications.
Compare with care: the assays were run in different laboratories.
Observed: cell growth or viability

SMILES | cell line | technique | time | IC50 [µM]
CO/N=C1/CCN2C(=O)c3ccccc3C2C(=O)Nc2ccccc21 (centres unmarked) | L6 |  |  | > 300
Cc1cc(/C=C/C#N)cc(C)c1Nc1ccnc(Nc2ccc(C#N)cc2)n1 | HNE1 | MTT | 48 h | 14.1
C=CC(=O)N1CCN(c2nc(=O)n(-c3c(C)ccnc3C(C)C)c3nc(-c4c(O)cccc4F)c(F)cc23)[C@@H](C)C1 | KYSE-410 | ATP luminescence |  | 0.0676
N#Cc1cccc(C=NNC(=N)NN=Cc2cccc(C#N)c2)c1 | L6 | resazurin | 70 h | 6.65
O=C1Nc2ccccc2C2(O)CCN3C12c1ccccc1S3(=O)=O (centres unmarked) | L6 |  |  | > 290
N=C(NN=Cc1ccc(N2CCOCC2)cc1)NN=Cc1ccc(N2CCOCC2)cc1 | L6 | resazurin | 70 h | 2.3
O=C1c2ccccc2C23C(=O)Nc4ccccc4C2(O)CCN13 (centres unmarked) | L6 |  |  | > 330
COc1cc2nc(N3CCN(C(=O)C4COc5ccccc5O4)CC3)nc(N)c2cc1OC (centres unmarked) | HK-1 | MTT | 48 h | 31.7
N=C(NN=CCc1ccc(OC(F)(F)F)cc1)NN=CCc1ccc(OC(F)(F)F)cc1 | L6 | resazurin | 70 h | 4.02
COc1cc2c3c(n(CCCN4CCOCC4)c(=O)c2cc1OC)-c1nc2c(cc1C3=O)OCO2 | RS4-11 | MTS | 72 h | 0.283
CC(C)C[C@@H]1NC(=O)CNC(=O)[C@H](CC(N)=O)NC(=O)[C@H](CCCNC(=N)N)NC(=O)[C@H]([C@@H](C)O)NC(=O)[C@@H]2CSSC[C@@H]3NC(=O)[C@H]([C@@H](C)O)NC(=O)CNC(=O)CNC(=O)[C@H](C(C)C)NC(=O)[C@@H]4CSSC[C@H](NC(=O)[C@H]([C@@H](C)O)NC(=O)[C@H](CSSC[C@H](NC(=O)[C@H](C(C)C)NC(=O)[C@@H]5CCCN5C1=O)C(=O)NCC(=O)N[C@@H](CCC(=O)O)C(=O)N[C@@H]([C@@H](C)O)C(=O)N4)NC(=O)CNC(=O)[C@@H]1CCCN1C(=O)[C@H]([C@@H](C)O)NC(=O)[C@H](CC(N)=O)NC3=O)C(=O)N[C@@H](CO)C(=O)N[C@@H](Cc1c[nH]c3ccccc13)C(=O)N1CCC[C@H]1C(=O)N[C@@H](C(C)C)C(=O)N2 | Sf9 | MTT | 24 h | 2.8
C=CC(=O)Nc1cc(Nc2nccc(-c3cn(C)c4ccccc34)n2)c(OC)cc1N(C)CCN(C)C | NCI-H460 |  | 72 h | 5.38
N#Cc1cc(/C=N/NC(=N)N/N=C/c2ccc(OC(F)(F)F)cc2)ccc1F | L6 | resazurin | 70 h | 7.05
O=C1CCN2C(=O)CCC2C(=O)Nc2ccccc21 (centres unmarked) | L6 |  |  | > 390
COc1cc2nc(N3CCN(C(=O)c4ccco4)CC3)nc(N)c2cc1OC | HNE1 | MTT | 48 h | 41.6
N=C(NN=Cc1ccc(OC(F)F)cc1)NN=Cc1ccc(OC(F)F)cc1 | L6 | resazurin | 70 h | 13.4
O=C1CCN2C(=O)c3cc(F)c(F)cc3C2C(=O)Nc2ccccc21 (centres unmarked) | L6 |  |  | > 290
N=C(N/N=C/c1cccc([N+](=O)[O-])c1)N/N=C/c1cccc([N+](=O)[O-])c1 | L6 | resazurin | 70 h | 17.7
CN1C(=O)CCC(N2Cc3c(C#CC4CCN(C(=O)[C@H]5CC[C@H](NC(=O)[C@@H]6NC7(CCCCC7)[C@@]7(C(=O)Nc8cc(Cl)ccc87)[C@H]6c6cccc(Cl)c6F)CC5)CC4)cccc3C2=O)C1=O (some centres unmarked) | RS4-11 |  |  | 0.751
CO[C@]12C[C@@H](COC(=O)c3cncc(Br)c3)CN(C)[C@@H]1Cc1cn(C)c3cccc2c13 | HK-1 | MTT | 48 h | 5.99
CC(C)c1ccccc1[C@@H]1CCCN1C1CC2(CCN(c3ccc(C(=O)NS(=O)(=O)c4ccc(NC[C@H]5CC[C@](C)(O)CC5)c([N+](=O)[O-])c4)c(Oc4cnc5[nH]ccc5c4)c3)CC2)C1 | RS4-11 | ATP luminescence | 48 h | 0.00056
CCNCCCn1c2c(c3cc(OC)c(OC)cc3c1=O)C(=O)c1cc3c(nc1-2)OCO3 | RS4-11 | MTS | 72 h | 0.038
C=C(F)C(=O)N1CCN(c2nc(OC[C@@H]3CCCN3C)nc3c2CCN(c2cccc4cccc(Cl)c24)C3)C[C@@H]1CC#N | KYSE-410 | ATP luminescence |  | 3.07
